# In the library only some 2% were active in any assay of this set; here they are far more common.
# NR2E3 ag-1: NR2E3 agonists in two-hybrid cells, primary screen, cell-based, luminescence, CHO-S, Gal4-NCOR/VP16-NR2E3 | Photoreceptor-specific nuclear receptor (Homo sapiens), Q9Y5X4 | luciferase | inhibition of corepressor binding, % at 3.98 µM | 360,000 compounds, 0.35% hits;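 active means inhibition above the mean of all tested compounds plus 3 SD, cut at about 70% in these data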;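 further: 0% = DMSO with NR2E3 transfected cells and 100% = cells lacking NR2E3 construct; higher means lower luciferase signal from less NR2E3 corepressor binding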
# Target sequence (Q9Y5X4 whole entry, looked up, the tested form may be a part): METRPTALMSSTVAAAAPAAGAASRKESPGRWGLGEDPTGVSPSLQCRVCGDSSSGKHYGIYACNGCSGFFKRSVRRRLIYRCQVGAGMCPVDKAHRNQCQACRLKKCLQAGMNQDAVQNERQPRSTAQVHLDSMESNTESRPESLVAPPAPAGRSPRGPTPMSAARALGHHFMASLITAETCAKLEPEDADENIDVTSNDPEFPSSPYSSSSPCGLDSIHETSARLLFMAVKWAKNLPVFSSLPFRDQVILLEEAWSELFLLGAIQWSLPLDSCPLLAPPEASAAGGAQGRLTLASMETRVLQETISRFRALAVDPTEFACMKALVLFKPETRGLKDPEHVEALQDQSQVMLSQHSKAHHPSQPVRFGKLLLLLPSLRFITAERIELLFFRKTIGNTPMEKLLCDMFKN
# NR2E3 ag-2: inhibitors of NR2E3-RetCOR corepressor binding, primary screen, NR2E3 agonist project, biochemical, TR-FRET, GST-NR2E3, biotin-RetCOR; Photoreceptor-specific nuclear receptor (Homo sapiens), Q9Y5X4; 1536-well; inhibition of corepressor binding, % at 4.78 µM; 320,000 compounds, 0.12% hits;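 active means percent inhibition above the cutoff of mean plus 3 SD of all tested compounds, set per screening campaign, cut at about 20% in these data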;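 further: 0% = DMSO wells and 100% = biotin wells as full block of FRET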
#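 Format: 1536-well format; test system: GST-NR2E3 and biotin-RetCOR proteins; read-out basis: percent inhibition of TR-FRET ratio; timing: 5 h incubation at 4 °C; detection: time-resolved FRET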
# T cell HTS: modulators of CD8 T cell-vesicle binding, primary screen, mouse 2C CD8+ T cells, flow cytometry. response (vesicle binding), % at 7 µM. 330,000 compounds, 0.068% hits. 2C CD8+ T cell-vesicle binding; stronger effect = lower value;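 active means response, share of CD8 T cells binding vesicles, and their 90th percentile fluorescence all below set limits, cut at about 80% in these data, passing the limit was not always enough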;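 further: values below 100% mean blocked vesicle binding to the CD8+ T cells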
#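 Also added: QL9-peptide-loaded Drosophila micro-vesicles bearing Ld, ICAM-1 and B7-1; Test system: purified 2C TCR transgenic mouse naive CD8+ T cells; Measured by: cytometric PE anti-B7-1 and Alexa647 anti-CD8 signals after 1% paraformaldehyde fixation; Timing: binding step 1.5 h, 37 °C, antibody labelling 20 min, ice.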
# Myeloid diff 2: induction of myeloid progenitor differentiation, primary screen, cell-based, flow cytometry, MLPCN library | ER-HoxA9 myeloid progenitors, lysozyme-GFP differentiation | calls only at 10 µM | 360,000 compounds, 1% hits | AID 624256, 2012;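 active means normalized GFP-positive differentiation at or above the plate's own cutoff, the solvent-only control mean plus 3 SD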;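 further: cells exposed to compound for four days before flow analysis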
# GAA850 FXN act: FXN promoter activators, primary screen, cell-based, luciferase luminescence, HEK293 lucGAA850. HEK293 lucGAA850 FXN promoter luciferase reporter, 24 h; percent of 10 µM SAHA response. activation, % at 6 µM. 360,000 compounds, 0.56% hits. AID 540364, 2011;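 active means activation above the average of all compounds screened plus 3 SD, cutoff fixed separately per campaign, cut at about 7.5% in these data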;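 further: 0% = DMSO wells and 100% = 10 µM SAHA wells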
# Myeloid diff: inducers of myeloid progenitor differentiation, confirmation, cell-based, GFP/Mac1 flow cytometry, cherry pick 01. shares compounds with Myeloid diff 2. ER-HoxA9 myeloid progenitors, GFP/Mac1 double-positive flow. calls only. 2,300 compounds, 2% hits. AID 651706, 2012;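 active means share of green or green-and-red cells above 9 and 9% in run 1 or 4 and 3% in run 2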
# GFP autofluor: counter-screen for myeloid differentiation promoters: compound fluorescence | shares compounds with Myeloid diff 2 | ER-HoxA9 myeloid progenitors, no estrogen, GFP autofluorescence flow cytometry; vehicle wells 0%, positive control 100% | fluorescence response, % (concentration not given with the values) | 2,300 compounds, 7.4% hits;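 active means over 5% cells positive for green fluorescent reporter, or over 2% positive for both it and APC stain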;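 further: range taken on the double positive population between DMSO and positive control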
# The depositor's hits bear a star; i = inactive; · = no result given; + = active, no number; ! = repeats disagree.
SMILES,NR2E3 ag-1,NR2E3 ag-2,T cell HTS,Myeloid diff 2,GAA850 FXN act,Myeloid diff,GFP autofluor
Cc1ccnc(S(=O)(=O)Cc2ccc([N+](=O)[O-])cc2)n1,-32.7,0.4,309.0,i,-0.7,i,0.0
CCOc1cc(C)nc(NCc2ccccc2)n1,-3.8,-3.2,628.9,+,1.1,i,3.7
CCc1cccc(NC(=O)CSc2nc(C)cs2)c1,-5.3,·,·,i,0.1,·,·
COc1ccc([C@H]2N[C@]3(CCCN(Cc4ccc(C(F)(F)F)cc4)C3=O)[C@H]3C(=O)N(Cc4ccccc4)C(=O)[C@@H]23)cc1,-2.3,·,·,i,-3.9,·,·
CC1Nc2ncnc(N3CCc4ccccc4C3)c2N(Cc2ccc(Br)cc2)C1=O (configuration not stated),-19.2,0.1,·,+!,-0.7,i,0.0
O=[N+]([O-])c1cc([N+](=O)[O-])c(Oc2cccc(Cl)c2Cl)cc1NN1CCCCC1,-19.5,5.0,651.0,i,0.0,·,·
CCCCCC(=O)N1C[C@@H](n2cc(COC(=O)c3ccccc3)nn2)[C@H](O)C[C@@H]1c1ccccc1,-2.7,·,·,i,-2.2,·,·
COc1ccc(-c2cc3c(c4c2ccn4C)C2CCC3O2)cn1 (configuration not stated),27.4,·,·,i,·,·,·
COc1ccc(CN(C)C(=O)Cn2ccc(NC(=O)OCc3ccccc3)nc2=O)cc1OC,-10.3,5.3,322.7,i,0.8,·,·
O=C(N/N=C/c1ccncc1)c1cc([N+](=O)[O-])cc([N+](=O)[O-])c1O,-16.1,1.2,469.9,i,-1.9,i,0.3
Cc1ccccc1C(=O)Nc1ccc2c(C#N)c3nc4ccccc4nc3n2c1,-11.5,-1.1,202.4,+,1.5,i,2.3*
COc1ccc(NC(=O)c2nnn(CC(=O)Nc3ccc4c(c3)OCO4)c2N)cc1OC,2.7,0.6,343.4,i,-0.4,·,·
Cc1ccc(S(=O)(=O)N/N=C\C=C\c2ccccc2)cc1,13.2,-1.8,466.1,·,-1.1,i,0.0
CS(=O)(=O)c1nc(S(=O)(=O)c2ccc(Cl)cc2)c(N2CCOCC2)s1,-17.3,-2.1,294.9,i,1.2,i,0.0
CCC(c1nnnn1-c1ccc2c(c1)OCCO2)N1CCN(c2ccc(C(F)(F)F)cc2[N+](=O)[O-])CC1 (configuration not stated),3.2,·,·,i,·,·,·
CC1(Oc2cccnc2Cl)CCN(Cc2ccc(OC(F)(F)F)cc2)C1 (configuration not stated),18.1,·,·,i,0.1,·,·
c1ccc(COc2cccc(-c3cc4nc(NCCN5CCOCC5)ccn4n3)c2)cc1,13.6,·,·,+,-1.3,i,0.0
Cc1ccc(C)c(OCCn2cc(C(=O)O)c3ccccc32)c1,-25.5,-0.7,129.2,i,-0.2,·,·
CC1CCN(CC2C(=O)O[C@@H]3C[C@@]4(C)CCC[C@H](C)C4=C[C@H]23)CC(C)(C)C1 (some centres not stated),-3.2,0.0,147.2,i,-1.2,i,0.0
COc1cc(CNCCc2c[nH]c3ccccc23)ccc1OCc1ccc(F)cc1,22.8,3.2,389.6,i,-1.1,i,0.0
Cc1cccc(-c2noc(CCC(=O)NCc3ccco3)n2)c1,-22.4,2.4,286.1,i,-1.8,·,·
CC(Oc1cccc(Cl)c1)C(=O)Nc1nc(-c2ccccn2)cs1 (configuration not stated),21.8,-1.4,158.1,+,-0.1,i,4.5
COc1ccc(C(=O)Nc2cc(C)nn2-c2ccc(C)cc2)cc1,-10.7,1.0,358.6,i,-0.2,·,·
Cc1ccccc1OCC(=O)Nc1ccccc1CO,-5.2,0.0,470.1,i,-2.4,·,·
Cc1ccccc1NC(=S)Nc1ccccn1,-30.1,0.0,150.2,i,4.2,i,0.6
SMILES,NR2E3 ag-1,NR2E3 ag-2,T cell HTS,Myeloid diff 2,GAA850 FXN act,Myeloid diff,GFP autofluor
CCN(CC)C(=O)CSc1nc(-c2cccs2)cc(-c2cccs2)c1C#N,-10.7,5.0,334.5,i,-0.8,·,·
COC(=O)Cc1c(C)c2ccc(OC3CCCCC3=O)cc2oc1=O (configuration not stated),-38.0,·,190.7,i,1.6,·,·
CCN(CC)C(=O)C1=C(C)N(Cc2ccc(C(C)(C)C)cc2)C(=O)C(CC(=O)NCCCN(C)C)C1 (configuration not stated),-1.9,·,·,i,-3.1,i,0.0
Cc1ccc2c(c1)-n1c(nc3cc(Cl)ccc3c1=O)C(CC(C)C)NC2=O (configuration not stated),·,·,449.3,·,·,·,·
C[C@H]1CN([C@@H](C)CO)S(=O)(=O)c2ccc(Br)cc2O[C@H]1CN(C)C(=O)CN(C)C,17.6,·,·,i,·,·,·
CCCCCCCCN1C(=O)[C@H](CC(=O)NCCCOCCCC)C[C@@]2(C(=O)OC)CC(C)(C)CC=C12,·,·,·,i,·,·,·
COCCCn1c(SCC(=O)N2CCOCC2)nc2cc(Cl)ccc2c1=O,5.6,0.5,507.3,i,1.5,·,·
CCCNC(=O)CN1C(=O)COc2ccc(S(=O)(=O)N3CC(C)CC(C)C3)cc21 (configuration not stated),-29.2,-2.4,612.0,i,0.9,·,·
Cc1ccc(C2=NN(S(C)(=O)=O)C(c3cccs3)C2)cc1 (configuration not stated),-42.8,1.8,168.4,i,2.2,i,0.0
Cc1ccccc1NC(=O)c1sc2nc[nH]c(=O)c2c1C,15.1,1.4,215.5,i,0.1,i,0.0
C[C@@H]1CN([C@H](C)CO)C(=O)c2cc(C#CC3CCCCC3)cnc2O[C@H]1CN(C)Cc1cccnc1,-25.3,·,·,i,1.9,i,0.5
COC(=O)N(NC(=O)C(O)(CCC(C)C)CCC(C)C)c1ccccc1,-12.0,1.4,506.0,i,-2.6,·,·
CCCC(c1nnnn1C(C)(C)C)N1CCN(C(=O)c2ccco2)CC1 (configuration not stated),-16.9,4.5,548.0,+,1.1,i,0.4
C=CCNC(=S)N1CCN(C2CCCCC2)CC1,-13.8,-1.0,353.8,i,-0.1,·,·
COc1ccccc1CN1C(=O)C2CC=CCC2C1=O (configuration not stated),-0.1,3.1,389.6,i,1.4,i,1.2
